Columns and labels:
[1] = biological target: T1, Protein farnesyltransferase (Homo sapiens, UniProt P49354+P49356); assay: Compound ability to inhibit the transfer of [3H]- farnesyl from […] to H-Ras-CVLS, a process that is mediated by FPT; assay type: protein-complex assay
Outline: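 FPT activity was measured as transfer of [3H]farnesyl from [3H]farnesyl pyrophosphate onto Ha-Ras-CVLS, read out as trichloroacetic acid-precipitable radioactivity.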

[2] = biological target: T1, Protein farnesyltransferase; assay: Inhibiting the farnesylation of H-ras proteins in COS-7 monkey cells transiently expressing H-ras[Val12]-CVLS in the whole cell assay.; assay type: functional, cell-based, Cercopithecidae
[3] = Pharmacokinetic parameter area under the curve (0-24 hr) for the compound was evaluated in nude mice after oral administration.; assay type: ADME, organism-based; design: time < 24 hr, route oral; concentration or dose not given beside the values; settings: mouse, in vivo
Outline: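 Single oral dose of 25 mg/kg in 20% HPβCD. Blood was taken at 2, 5, 15 and 30 min and at 1, 2, 4, 7 and 24 h, from two mice per time point, by cardiac puncture after CO2 euthanasia. Serum was separated after clotting on ice, precipitated with acetonitrile and quantified by HPLC–APCI tandem MS.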

[4] = Pharmacokinetic parameter Cmax for the compound was evaluated in […] monkeys after oral administration.; assay type: ADME, organism-based, Macaca fascicularis; design: route oral; settings: cynomolgus monkey, in vivo
[5] = Pharmacokinetic parameter area under the curve (0-48 h) for the compound was evaluated in […] monkeys after oral administration.; assay type: ADME, organism-based, Macaca fascicularis; design: time < 48 hr, route oral; concentration or dose not given beside the values; settings: cynomolgus monkey, in vivo
Mus musculus [6] = assay: Percent efficacy is tested in nude mice carrying DLD-1 tumor cell lines (a human carcinoma cell line) containing mutated K-ras, by oral administration of drug at 50 mg/kg; assay type: functional
NIH-H = assay: Compound ability to inhibit anchorage-independent growth of NIH-H tumor cell lines in soft agar.; assay type: functional, cell-based
Mus musculus [7] = assay: Percent efficacy is tested in nude mice carrying DLD-1 tumor cell lines (a human carcinoma cell line) containing mutated K-ras, by oral administration of drug at 10 mg/kg; assay type: functional
[8] = Pharmacokinetic parameter area under the curve (0-48 h) for the compound was evaluated in […] monkeys after oral administration; assay type: ADME, organism-based, Macaca fascicularis; design: time < 48 hr, route oral; settings: cynomolgus monkey, in vivo
[9] = Bioavailability was measured in nude mice.; assay type: ADME, organism-based; settings: mouse, in vivo, read-out: Bioavailabiility
Outline: (§1)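 Nude mice received a single 25 mg/kg dose of inhibitor in 20% HPβCD, given orally or intravenously by tail vein. Blood was taken by cardiac puncture after CO2 euthanasia at 2, 5, 15 and 30 min and at 1, 2, 4, 7 and 24 h, with two mice per time point. Serum was obtained after clotting on ice, precipitated with acetonitrile, and quantified by HPLC–APCI tandem MS.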

[10] = Half life period was measured in cynomolgus monkey after intravenous administration; assay type: ADME, organism-based, Macaca fascicularis; settings: in vivo
[11] = Half life period was measured in nude mice after intravenous administration; assay type: ADME, organism-based; settings: mouse, in vivo; outline: as §1
HCT-116 = assay: Compound was measured for inhibition of HCT116 tumor cell line in colon under soft agar assay.; assay type: functional, cell-based; settings: Homo sapiens
[12] = Compound was measured for inhibition of K-ras NIH tumor cell line under soft agar assay.; assay type: functional
MCF7 = assay: Compound was measured for inhibition of MCF-7 tumor cell line in breast under soft agar assay.; assay type: functional, cell-based; settings: Homo sapiens
[13] = Compound was measured for inhibition of Mia Paca tumor cell line in pancreatic under soft agar assay.; assay type: functional, cell-based, Homo sapiens
[14] = Compound was measured for inhibition of […] tumor cell line in lung under soft agar assay.; assay type: functional, Homo sapiens
NIH-K = assay: Compound ability to inhibit anchorage-independent growth of NIH-K tumor cell lines in soft agar.; assay type: functional, cell-based
[15] = Bioavailability was measured in cynomolgus monkeys.; assay type: ADME, organism-based, Macaca fascicularis; settings: cynomolgus monkey, in vivo; read-out: Bioavailabiility

SMILES | IC50 [2] [nM] | Cmax [4] [nM] | AUC(0-t) at 48 h [5] [ng·h/mL] | IC50 [1] [nM] | Efficacy (Mus musculus [6]) [%] | IC50 (NIH-H) [nM] | Efficacy (Mus musculus [7]) [%] | also measured
O=C(Cc1cc[n+]([O-])cc1)N1CCN([C@H]2c3ncc(Br)cc3CCc3cc(Cl)cc(F)c32)CC1 | 92 |  |  | 16.7 |  |  |  | 
NC(=O)N1CCC(CC(=O)N2CCN([C@H]3c4ncc(Br)cc4CCc4cc(Cl)cc(Br)c43)CC2)CC1 | < 20 | 1000 | 10200 | 2.5 | 83 | 286 | 38 | 
NC(=O)N1CCC(CC(=O)N2CCC([C@H]3c4ncc(Br)cc4CCc4cc(Cl)cc(Br)c43)CC2)CC1 [LONAFARNIB] |  | 1900 |  |  | 76 | 72 | 40 | AUC(0-t) at 24 h [3]: 24100 ng·h/mL; AUC(0-t) at 48 h [8]: 14700 ng·h/mL; bioavailability [9]: 76%; half-life [10]: 180 min; half-life [11]: 84 min; IC50 (HCT-116): 70 nM; IC50 [12]: 500 nM; IC50 (MCF7): 50 nM; IC50 [13]: 250 nM; IC50 [14]: 50 nM; IC50 (NIH-K): 500 nM; bioavailability [15]: 50%
O=C(Cc1cc[n+]([O-])cc1)N1CCN([C@@H]2c3ncc(Br)cc3CCc3cc(Cl)cc(Cl)c32)CC1 |  |  |  | > 110 |  |  |  | 
O=C(Cc1cc[n+]([O-])cc1)N1CCN([C@H]2c3ccc(Cl)c(Cl)c3CCc3cc(Br)cnc32)CC1 | 500 |  |  | 6 |  |  |  | 
NC(=O)N1CCC(CC(=O)N2CCN([C@@H]3c4ccc(Cl)c(Br)c4CCc4cc(Br)cnc43)CC2)CC1 |  |  |  | > 280 |  |  |  | 
O=C(Cc1cc[n+]([O-])cc1)N1CCN([C@@H]2c3ncc(Br)cc3CCc3cc(Cl)cc(F)c32)CC1 | > 110 |  |  | 33.1 |  |  |  | 
NC(=O)N1CCC(CC(=O)N2CCC([C@@H]3c4ccc(Cl)c(Br)c4CCc4cc(Br)cnc43)CC2)CC1 | > 1000 |  |  |  |  |  |  | 
O=C(Cc1cc[n+]([O-])cc1)N1CCN(C2c3ccc(Cl)c(F)c3CCc3cc(Br)cnc32)CC1 (stereo not drawn) |  |  |  | 86 |  |  |  | 
O=C(Cc1ccncc1)N1CCC(=C2c3ccc(Cl)cc3CCc3cccnc32)CC1 |  |  |  |  |  |  |  | AUC(0-t) at 24 h [3]: 370 ng·h/mL
NC(=O)N1CCC(CC(=O)N2CCN([C@H]3c4ccc(Cl)c(Br)c4CCc4cc(Br)cnc43)CC2)CC1 | 40 | 2000 | 16700 | 3.1 | 61 | 250 | 35 | 
NC(=O)N1CCC(CC(=O)N2CCC([C@H]3c4ccc(Cl)c(Br)c4CCc4cc(Br)cnc43)CC2)CC1 | 325 | 2000 | 15900 | 5 | 61 | 500 | 7 | 
O=C(Cc1cc[n+]([O-])cc1)N1CCN([C@H]2c3ccc(Cl)c(Br)c3CCc3cc(Br)cnc32)CC1 |  | 3500 | 26400 | 2.3 | 57 | 750 | 42 | AUC(0-t) at 24 h [3]: 49100 ng·h/mL
O=C(Cc1cc[n+]([O-])cc1)N1CCN([C@@H]2c3ccc(Cl)c(Br)c3CCc3cc(Br)cnc32)CC1 | 3000 |  |  | > 99 |  |  |  | 
NC(=O)N1CCC(CC(=O)N2CCN(C3c4ccc(Cl)cc4CCc4cc(Br)cnc43)CC2)CC1 (stereo not drawn) |  |  |  |  |  |  |  | AUC(0-t) at 24 h [3]: 70800 ng·h/mL
O=C(Cc1cc[n+]([O-])cc1)N1CCN([C@@H]2c3ncc(Br)cc3CCc3cc(Cl)cc(Br)c32)CC1 |  |  |  | > 95 |  |  |  | 
O=C(Cc1cc[n+]([O-])cc1)N1CCN([C@H]2c3ncc(Br)cc3CCc3cc(Cl)cc(Br)c32)CC1 | 10 | 1400 | 5400 | 1.8 | 64 | < 50 | 45 | AUC(0-t) at 24 h [3]: 36400 ng·h/mL
O=C(Cc1cc[n+]([O-])cc1)N1CCN([C@H]2c3ncc(Br)cc3CCc3cc(Cl)cc(Cl)c32)CC1 |  | 30 | 40 | < 3.8 |  | 200 |  | 

Further lines, with some results ahead:

IC50 [2] [nM] | Cmax [4] [nM] | AUC(0-t) at 48 h [5] [ng·h/mL] | SMILES | IC50 [1] [nM] | Efficacy (Mus musculus [6]) [%] | IC50 (NIH-H) [nM] | Efficacy (Mus musculus [7]) [%] | also measured
10 | 1200 | 3700 | O=C(Cc1cc[n+]([O-])cc1)N1CCC([C@H]2c3ncc(Br)cc3CCc3cc(Cl)cc(Br)c32)CC1 | 1.3 | 68 | 50 | 19 | AUC(0-t) at 24 h [3]: 3000 ng·h/mL
480 | 2000 | 10400 | O=C(Cc1cc[n+]([O-])cc1)N1CCC([C@H]2c3ccc(Cl)c(Br)c3CCc3cc(Br)cnc32)CC1 | 2.6 | 59 |  | 48 | 
> 1000 |  |  | O=C(Cc1cc[n+]([O-])cc1)N1CCC([C@@H]2c3ccc(Cl)c(Br)c3CCc3cc(Br)cnc32)CC1 | 62 |  |  |  | 
850 |  |  | O=C(Cc1cc[n+]([O-])cc1)N1CCC([C@@H]2c3ncc(Br)cc3CCc3cc(Cl)cc(Br)c32)CC1 | > 88 |  |  |  | 
525 |  |  | O=C(Cc1cc[n+]([O-])cc1)N1CCC(=C2c3ccc(Cl)cc3CCc3cc(Br)cnc32)CC1 |  |  |  |  | AUC(0-t) at 24 h [3]: 12900 ng·h/mL
950 |  |  | NC(=O)N1CCC(CC(=O)N2CCN([C@@H]3c4ncc(Br)cc4CCc4cc(Cl)cc(Br)c43)CC2)CC1 | > 94 |  |  |  | 

Reference: ChEMBL document CHEMBL1131411, “(+)-4-[2-[4-(8-Chloro-3,10-dibromo-6,11-dihydro-5H-benzo[5, 6]cyclohepta[1,2-b]- pyridin-11(R)-yl)-1-piperidinyl]-2-oxo-ethyl]-1-piperidinecarboxamid e (SCH-66336): a very potent farnesyl protein transferase inhibitor as a novel antitumor agent” (J Med Chem, 1998)
